Non-standard residues stand in square brackets, D forms with d. Residues, ends and D or L forms follow the SMILES beside them. *: point of attachment. X1 = COc1cc(C(C)OC(=O)N2CO[C@@H]3[C@H](C)O[C@@H](O[C@H]4C[C@](O)(C(=O)CO)Cc5c(O)c6c(c(O)c54)C(=O)c4c(OC)cccc4C6=O)C[C@@H]32)c([N+](=O)[O-])cc1OCC(=O)NCCOCCOCCOCCn1nnc2c1-c1ccccc1CN(C(=O)CCNC(=O)CCN1C(=O)CC(*)C1=O)c1ccccc1-2; X2 = COc1cc(C(C)OC(=O)N[C@H]2C[C@H](O[C@H]3C[C@](O)(C(=O)CO)Cc4c(O)c5c(c(O)c43)C(=O)c3c(OC)cccc3C5=O)O[C@@H](C)[C@H]2O)c([N+](=O)[O-])cc1OCC(=O)NCCOCCOCCOCCn1nnc2c1-c1ccccc1CN(C(=O)CCNC(=O)CCN1C(=O)CC(*)C1=O)c1ccccc1-2; Mpa = O=C(O)CCS
Columns and labels:
[1] = Binding affinity to exosomes in human MDA-MB-231 cells assessed as co-localization of compound with exosomes on plasma membrane at 1 uM after 1 hr using Cy5-labeled peptides by Hoechst-staining based assay; assay type: ADME, Exosome; details: mda-mb-231, 1 h
[2] = Binding affinity to exosomes in human MDA-MB-231 cells assessed as co-localization of compound with exosomes out side nucleus area at 1 uM after 1 to 6 hrs using Cy5-labeled peptides by Hoechst-staining based assay; assay type: ADME, subcellular, Exosome; details: mda-mb-231, 1 µM
Procedure, shortened: (§1)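 Cy5-labeled L- or D-MARCKS-ED peptide (1 µM) was co-incubated with fluorescent dye-labeled exosomes on MDA-MB-231 cells for 6 h. Peptide and exosome signals were then examined by confocal microscopy, including higher-magnification 3D images, to assess co-localization relative to the nucleus.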

[3] = Binding affinity to exosomes in human MDA-MB-231 cells assessed as co-localization of compound with exosomes at 1 uM after 1 to 6 hrs using Cy5-labeled peptides by Hoechst-staining based assay; assay type: ADME, subcellular, Exosome; details: mda-mb-231, 1 µM; procedure, shortened: as §1
[4] = Drug uptake in human MDA-MB-231 cells at 1 uM after 6 hrs by flow cytometry; assay type: ADME, cell-based; details: mda-mb-231, 6 h
Procedure, shortened: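 MDA-MB-231 cells incubated 6 h with 1 µM compound. Uptake read by flow cytometry, with fluorescence intensity normalized to untreated cells. Three biologically independent experiments; standard deviation of mean fluorescence intensity.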

MDA-MB-231 [5] = experiment: Growth inhibition of human MDA-MB-231 cells irradiated with UV light for 15 mins followed by 15 mins incubation and measured after 5 days by crystal violet-staining based assay; assay type: functional, cell-based; details: MDA-MB-231, light or radiation study
Procedure, shortened: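 MDA-MB-231 cells exposed to prodrug at various concentrations for 6 h in medium with 10% FBS, washed twice with PBS, then irradiated 15 min with UV black lamp (320-400 nm, max 350 nm, ~0.8 mW/cm2 at 12 cm). Held 15 min at room temperature, washed, refed, and grown until untreated cells reached 80% confluency or 5 days. Crystal violet read-out; IC50 from growth inhibition curves.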

MDA-MB-231 [6] = experiment: Growth inhibition of human MDA-MB-231 cells measured after 5 days in absence of irradiation by crystal violet-staining based assay; assay type: cell-based; details: MDA-MB-231, 120 h
Procedure, shortened: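 MDA-MB-231 cells given prodrug at various concentrations for 6 h in medium with 10% FBS, washed twice with PBS. Plate wrapped in aluminum foil to exclude ambient UV, no irradiation. Cells then washed, refed, and grown until untreated cells reached 80% confluency or 5 days. Cell density read by crystal violet staining; IC50 from growth inhibition curves.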

MDA-MB-231 [7] = experiment: Cytotoxicity against human MDA-MB-231 cells at 10 uM after 6 hrs by NucBlue live cell stain-based confocal microscopy; details: mda-mb-231, 6 h
[8] = Drug uptake in human MDA-MB-231 cells at 5 uM after 3 hrs by NucBlue live cell stain-based confocal microscopy; assay type: ADME; details: mda-mb-231, 3 h
Procedure, shortened: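 MDA-MB-231 cells exposed to 5 µM conjugate for 3 h, then imaged by confocal microscopy at 40x using anthracycline fluorescence; untreated cells imaged as reference.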

MDA-MB-231 [9] = experiment: Ratio of IC50 for human MDA-MB-231 cells in absence of irradiation to IC50 for human MDA-MB-231 cells in presence of irradiation
[10] = Induction of exosomes-mediated drug uptake in human […] cells at 1 uM after 6 hrs in presence of cellmask orange-labeled exosomes by tritc channel based assay; details: mda-mb-231, 6 h; procedure, shortened: as §1
[11] = Induction of exosomes-mediated drug uptake in human […] cells at 1 uM after 6 hrs in presence of cellmask orange-labeled exosomes by Cy5 channel-based assay; details: mda-mb-231, 6 h; procedure, shortened: as §1
[12] = Drug uptake in human MDA-MB-231 cells at 1 uM after 1 to 6 hrs using Cy5-labeled peptides by confocal microscopy; details: mda-mb-231, 1 µM
[13] = Drug uptake in human HMEC cells at 1 uM after 1 to 6 hrs using Cy5-labeled peptides by confocal microscopy

| Compound | Drug uptake [4] | IC50 (MDA-MB-231 [5]) [nM] | IC50 (MDA-MB-231 [6]) [nM] | Ratio IC50 (MDA-MB-231 [9]) | Drug uptake [12] | Drug uptake [13] | further results |
| --- | --- | --- | --- | --- | --- | --- | --- |
| CC(C)C[C@H](NC(=O)[C@H](CCCCN)NC(=O)[C@H](Cc1ccccc1)NC(=O)[C@H](CO)NC(=O)[C@H](CCCCN)NC(=O)[C@H](CCCCN)NC(=O)[C@H](Cc1ccccc1)NC(=O)[C@H](CO)NC(=O)[C@H](Cc1ccccc1)NC(=O)[C@H](CCCNC(=N)N)NC(=O)[C@H](CCCCN)NC(=O)[C@H](CCCCN)NC(=O)[C@H](CCCCN)NC(=O)[C@H](CCCCN)NC(=O)[C@@H](N)CCCCN)C(=O)N[C@@H](CO)C(=O)NCC(=O)N[C@@H](Cc1ccccc1)C(=O)N[C@@H](CO)C(=O)N[C@@H](Cc1ccccc1)C(=O)N[C@@H](CCCCN)C(=O)N[C@@H](CCCCN)C(=O)N[C@@H](CC(N)=O)C(=O)N[C@@H](CCCCN)C(=O)N[C@@H](CCCCN)C(N)=O |  |  |  |  |  |  | Activity [1]: Active; Activity [2]: Active; Activity [3]: Active |
| COc1cc(C(C)OC(=O)N2CO[C@@H]3[C@H](C)O[C@@H](O[C@H]4C[C@](O)(C(=O)CO)Cc5c(O)c6c(c(O)c54)C(=O)c4c(OC)cccc4C6=O)C[C@@H]32)c([N+](=O)[O-])cc1OCC(=O)NCCOCCOCCOCCn1nnc2c1-c1ccccc1CN(C(=O)CCNC(=O)CCN1C(=O)CC(SCCC(=O)N[C@H](CCCCN)C(=O)N[C@H](CCCCN)C(=O)N[C@H](CCCCN)C(=O)N[C@H](CCCCN)C(=O)N[C@H](CCCCN)C(=O)N[C@H](CCCNC(=N)N)C(=O)N[C@H](Cc3ccccc3)C(=O)N[C@H](CO)C(=O)N[C@H](Cc3ccccc3)C(=O)N[C@H](CCCCN)C(=O)N[C@H](CCCCN)C(=O)N[C@H](CO)C(=O)N[C@H](Cc3ccccc3)C(=O)N[C@H](CCCCN)C(=O)N[C@H](CC(C)C)C(=O)N[C@H](CO)C(=O)NCC(=O)N[C@H](Cc3ccccc3)C(=O)N[C@H](CO)C(=O)N[C@H](Cc3ccccc3)C(=O)N[C@H](CCCCN)C(=O)N[C@H](CCCCN)C(=O)N[C@H](CC(N)=O)C(=O)N[C@H](CCCCN)C(=O)N[C@H](CCCCN)C(N)=O)C1=O)c1ccccc1-2 (stereo partly specified) | Active | 42 | 2000 | 130 |  |  | Activity (MDA-MB-231 [7]): Toxic; Drug uptake [8]: Active |
| COc1cc(C(C)OC(=O)N2CO[C@@H]3[C@H](C)O[C@@H](O[C@H]4C[C@](O)(C(=O)CO)Cc5c(O)c6c(c(O)c54)C(=O)c4c(OC)cccc4C6=O)C[C@@H]32)c([N+](=O)[O-])cc1OCC(=O)NCCOCCOCCOCCn1nnc2c1-c1ccccc1CN(C(=O)CCNC(=O)CCN1C(=O)CC(SCCC(=O)N[C@@H](CCCCN)C(=O)N[C@@H](CCCCN)C(=O)N[C@@H](CCCCN)C(=O)N[C@@H](CCCCN)C(=O)N[C@@H](CCCCN)C(=O)N[C@@H](CCCNC(=N)N)C(=O)N[C@@H](Cc3ccccc3)C(=O)N[C@@H](CO)C(=O)N[C@@H](Cc3ccccc3)C(=O)N[C@@H](CCCCN)C(=O)N[C@@H](CCCCN)C(=O)N[C@@H](CO)C(=O)N[C@@H](Cc3ccccc3)C(=O)N[C@@H](CCCCN)C(=O)N[C@@H](CC(C)C)C(=O)N[C@@H](CO)C(=O)NCC(=O)N[C@@H](Cc3ccccc3)C(=O)N[C@@H](CO)C(=O)N[C@@H](Cc3ccccc3)C(=O)N[C@@H](CCCCN)C(=O)N[C@@H](CCCCN)C(=O)N[C@@H](CC(N)=O)C(=O)N[C@@H](CCCCN)C(=O)N[C@@H](CCCCN)C(N)=O)C1=O)c1ccccc1-2 (stereo partly specified) | Active | 15 | 2500 | 170 |  |  | Activity (MDA-MB-231 [7]): Toxic; Drug uptake [8]: Active |
| CC(C)C[C@@H](NC(=O)[C@@H](CCCCN)NC(=O)[C@@H](Cc1ccccc1)NC(=O)[C@@H](CO)NC(=O)[C@@H](CCCCN)NC(=O)[C@@H](CCCCN)NC(=O)[C@@H](Cc1ccccc1)NC(=O)[C@@H](CO)NC(=O)[C@@H](Cc1ccccc1)NC(=O)[C@@H](CCCNC(=N)N)NC(=O)[C@@H](CCCCN)NC(=O)[C@@H](CCCCN)NC(=O)[C@@H](CCCCN)NC(=O)[C@@H](CCCCN)NC(=O)[C@H](N)CCCCN)C(=O)N[C@H](CO)C(=O)NCC(=O)N[C@H](Cc1ccccc1)C(=O)N[C@H](CO)C(=O)N[C@H](Cc1ccccc1)C(=O)N[C@H](CCCCN)C(=O)N[C@H](CCCCN)C(=O)N[C@H](CC(N)=O)C(=O)N[C@H](CCCCN)C(=O)N[C@H](CCCCN)C(N)=O |  |  |  |  | Active | Active | Drug uptake [10]: Active; Activity [1]: Active; Activity [2]: Active; Activity [3]: Active; Drug uptake [11]: Active |
| CC[C@H](C)[C@H](NC(=O)[C@H](CCCCN)NC(=O)[C@H](CC(=O)O)NC(=O)[C@H](Cc1ccc(O)cc1)NC(=O)[C@H](CC(=O)O)NC(=O)CNC(=O)CNC(=O)CCSC1CC(=O)N(CCC(=O)NCCC(=O)N2Cc3ccccc3-c3c(nnn3CCOCCOCCOCCNC(=O)COc3cc([N+](=O)[O-])c(C(C)OC(=O)N4CO[C@@H]5[C@H](C)O[C@@H](O[C@H]6C[C@](O)(C(=O)CO)Cc7c(O)c8c(c(O)c76)C(=O)c6c(OC)cccc6C8=O)C[C@@H]54)cc3OC)-c3ccccc32)C1=O)C(=O)NCC(=O)N[C@@H](CCCCN)C(=O)N[C@@H](CC(N)=O)C(=O)N[C@@H](CC(=O)O)C(=O)N[C@@H](C)C(N)=O (stereo partly specified) ([Mpa](X1)GGDYDKIGKNDA-NH2) | Not Active | 1300 | 11000 | 8.5 |  |  |  |
| COc1cc(C(C)OC(=O)N[C@H]2C[C@H](O[C@H]3C[C@](O)(C(=O)CO)Cc4c(O)c5c(c(O)c43)C(=O)c3c(OC)cccc3C5=O)O[C@@H](C)[C@H]2O)c([N+](=O)[O-])cc1OCC(=O)NCCOCCOCCOCCn1nnc2c1-c1ccccc1CN(C(=O)CCNC(=O)CCN1C(=O)CC(SCCC(=O)N[C@@H](CCCCN)C(=O)N[C@@H](CCCCN)C(=O)N[C@@H](CCCCN)C(=O)N[C@@H](CCCCN)C(=O)N[C@@H](CCCCN)C(=O)N[C@@H](CCCNC(=N)N)C(=O)N[C@@H](Cc3ccccc3)C(=O)N[C@@H](CO)C(=O)N[C@@H](Cc3ccccc3)C(=O)N[C@@H](CCCCN)C(=O)N[C@@H](CCCCN)C(=O)N[C@@H](CO)C(=O)N[C@@H](Cc3ccccc3)C(=O)N[C@@H](CCCCN)C(=O)N[C@@H](CC(C)C)C(=O)N[C@@H](CO)C(=O)NCC(=O)N[C@@H](Cc3ccccc3)C(=O)N[C@@H](CO)C(=O)N[C@@H](Cc3ccccc3)C(=O)N[C@@H](CCCCN)C(=O)N[C@@H](CCCCN)C(=O)N[C@@H](CC(N)=O)C(=O)N[C@@H](CCCCN)C(=O)N[C@@H](CCCCN)C(N)=O)C1=O)c1ccccc1-2 (stereo partly specified) ([Mpa](X2)KKKKKRFSFKKSFKLSGFSFKKNKK-NH2) | Active | 1200 | 6500 | 5.4 |  |  |  |
| H-DDDDDRASADDSADLSGASADDDDD-OH |  |  |  |  | Not Active | Not Active |  |
| H-GGDYDKIGKNDA-OH |  |  |  |  | Not Active | Not Active |  |
| H-KKKGKKNSSKKFFFFSKFKLSRKKK-NH2 |  |  |  |  | Active | Active |  |
